ChEMBL document CHEMBL4304819, “Natural product pectolinarigenin exhibits potent anti-metastatic activity in colorectal carcinoma cells in vitro and in vivo” (2019)
Active and inactive are the calls of the source. The calls are words filed in the database; no cut-off is given here.

Key:
HCT-116 [1] = assay: Induction of apoptosis in human HCT116 cells assessed as appearance of condensed nuclei up to 40 uM after 48 hrs by Hoechst 33258 staining-based fluorescent microscopic analysis; format: functional, cell-based
Method in brief: (§1)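 Cells (1–2 × 10^5 per well) plated on 18-mm coverslips in six-well plates for 24 h, treated at various concentrations for 48 h, washed with cold PBS, fixed 15 min in 4% paraformaldehyde, stained with Hoechst 33258 (5 μg/ml); condensed/fragmented nuclei scored by fluorescence microscopy (10×); stained positive cells, mean ± SD of three experiments.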

SW48 [2] = assay: Antiproliferative activity against human SW48 cells assessed as reduction in cell viability up to 40 uM by MTT assay; format: functional, cell-based; settings: TDE = time-dependent effect
Method in brief: (§2)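 Exponentially growing cells (2–6 × 10^3 per well) seeded in 96-well plates for 24 h, then exposed to 0, 2.5, 5, 10, 20, 40 µM for 24, 48 and 72 h. MTT (5 mg/mL stock) added 2–4 h at 37 °C; formazan dissolved in DMSO, absorbance at 570 nm. Three independent experiments.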

SW48 [3] = assay: Anticlonogenic activity against human SW48 cells assessed as reduction in colony formation up to 40 uM incubated for 24 hrs supplemented with fresh medium containing compound every 3 days for 12 days by crystal violet staining-based microscopic analysis; format: functional, cell-based
Method in brief: (§3)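 Cells seeded at 400–800 per well in 6-well plates; after 24 h, treated with 0–40 μM in fresh medium (with or without compound) replaced every three days for 12 days. Colonies fixed in methanol, stained with 0.5% crystal violet for 15 min and counted by microscope; reported as surviving colonies, mean ± SD of three experiments.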

CT26 [4] = assay: Antiproliferative activity against mouse CT26 cells assessed as inhibition of cell viability up to 40 uM by MTT assay; format: functional, cell-based; settings: TDE = time-dependent effect; method in brief: as §2
HCT-116 [5] = assay: Induction of apoptosis in human HCT116 cells assessed as nuclear fragmentation up to 40 uM after 48 hrs by Hoechst 33258 staining-based fluorescent microscopic analysis; format: functional, cell-based; method in brief: as §1
CT26 [6] = assay: Induction of apoptosis in mouse CT26 cells assessed as late apoptotic cells at 20 uM after 48 hrs by Annexin V-FITC/propidium iodide staining-based flow cytometric analysis (reference value: 6.49 %); format: functional
Method in brief: (§4)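 CT26 cells seeded at 1–2 × 10^5 per well in six-well plates for 24 h, then exposed to PEC (0–40 μM) for 24 or 48 h. Cells harvested, washed twice in cold PBS, stained with Annexin V-FITC/PI and read by flow cytometry. Early apoptotic = Annexin V+ only; late apoptotic = Annexin V+/PI+. Mean ± SD of three experiments.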

HCT-116 [7] = assay: Induction of apoptosis in human HCT116 cells assessed as viable cells at 40 uM after 48 hrs by Annexin V-FITC/propidium iodide staining-based flow cytometric analysis (reference value: 86.7 %); format: functional; settings: HCT-116, 48 h, read-out: Activity
Method in brief: (§5)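 Cells (1–2 × 10^5 per well) seeded in six-well plates 24 h, treated at 0–40 μM for 24 h or 48 h, harvested, washed twice in cold PBS, stained with Annexin V-FITC/PI and analysed by flow cytometry; early (Annexin V only) and late (Annexin V and PI) apoptotic fractions quantified; three experiments.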

HCT-116 [8] = assay: Induction of apoptosis in human HCT116 cells assessed as late apoptotic cells at 10 uM after 48 hrs by Annexin V-FITC/propidium iodide staining-based flow cytometric analysis (reference value: 3.87 %); format: functional; method in brief: as §5
HCT-116 [9] = assay: Antiproliferative activity against human HCT116 cells assessed as reduction in cell viability up to 40 uM by MTT assay; format: functional, cell-based; settings: TDE = time-dependent effect; method in brief: as §2
CT26 [10] = assay: Induction of apoptosis in mouse CT26 cells assessed as necrotic cells at 40 uM after 48 hrs by Annexin V-FITC/propidium iodide staining-based flow cytometric analysis (reference value: 1.80 %); format: functional; method in brief: as §4
SW48 [11] = assay: Inhibition of colony formation in human SW48 cells assessed as reduction in size of colonies up to 40 uM incubated for 24 hrs supplemented with fresh medium containing compound every 3 days for 12 days by crystal violet staining-based microscopic analysis; format: functional, cell-based
Method in brief: (§6)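 400–800 cells per well seeded in 6-well plates; after 24 h, PEC (0–40 μM) added. Medium with or without compound replaced every three days for 12 days. Colonies washed in cold PBS, fixed in methanol, stained 15 min with 0.5% crystal violet and counted under a microscope. Mean ± SD of three experiments.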

CT26 [12] = assay: Anticlonogenic activity against mouse CT26 cells assessed as reduction in colony formation up to 40 uM incubated for 24 hrs supplemented with fresh medium containing compound every 3 days for 12 days by crystal violet staining-based microscopic analysis; format: functional, cell-based; method in brief: as §3
CT26 [13] = assay: Induction of apoptosis in mouse CT26 cells assessed as appearance of condensed nuclei up to 40 uM after 48 hrs by Hoechst 33258 staining-based fluorescent microscopic analysis; format: functional, cell-based; method in brief: as §1
CT26 [14] = assay: Induction of apoptosis in mouse CT26 cells assessed as decrease in pro-caspase-3 expression up to 40 uM after 48 hrs by Western blot analysis; format: functional, cell-based
Method in brief: (§7)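 Cells treated 48 h at 0, 10, 20 and 40 μM, washed in cold PBS, lysed in RIPA; protein equalized by Lowry assay, resolved by SDS-PAGE, transferred to PVDF, blocked 1 h at 37 °C, primary antibody overnight at 4 °C, secondary 1 h, ECL detection, densitometry. β-actin loading control.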

HCT-116 [15] = assay: Induction of apoptosis in human HCT116 cells assessed as viable cells at 10 uM after 48 hrs by Annexin V-FITC/propidium iodide staining-based flow cytometric analysis (reference value: 86.7 %); format: functional; settings: HCT-116, 48 h, read-out: Activity; method in brief: as §5
HCT-116 [16] = assay: Induction of apoptosis in human HCT116 cells assessed as increase in cleaved caspase-3 expression after 48 hrs by Western blot analysis; format: functional, cell-based; method in brief: as §7
CT26 [17] = assay: Induction of apoptosis in mouse CT26 cells assessed as late apoptotic cells at 10 uM after 48 hrs by Annexin V-FITC/propidium iodide staining-based flow cytometric analysis (reference value: 6.49 %); format: functional; method in brief: as §4
HCT-116 [18] = assay: Antiinvasive activity against human HCT116 cells after 48 hrs by crystal violet staining based light microscopic analysis; format: functional, cell-based
Method in brief: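 Transwell membrane upper surface coated with Matrigel diluted 1:5 in serum-free medium. 5 × 10^4 cells in serum-free medium in upper part, 10% FBS medium below, treated with various concentrations for 48 h. Non-invading cells removed; underside cells fixed in methanol, stained with 0.5% crystal violet, counted by light microscopy; expressed as % inhibition versus untreated.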

CT26 [19] = assay: Antimetastatic activity against mouse CT26 cells allografted in Balb/c mouse assessed as inhibition of MMP -9 protein expression in tumour tissue at 25 to 50 mg/kg, ip administered daily for 14 days starting from 6 days post implantation by immunohistochemical analysis; format: functional, organism-based
Method in brief: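 Female BALB/c mice (6–8 weeks) injected ip with 5 × 10^5 CT26 cells; from day 6, randomized (eight per group) to ip vehicle, 25 or 50 mg/kg once daily for 14 days. Abdominal circumference and body weight every 3 days; abdominal nodules counted by eye and weighed; spleens assessed; paraffin tumour sections immunostained (Ki-67, MMP-9, p-Stat3) with DAB detection.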

CT26 [20] = assay: Antimetastatic activity against mouse CT26 cells allografted in Balb/c mouse assessed as decrease in CD11b-positive/Gr1-positive myeloid cells level in peripheral blood at 50 mg/kg, ip administered daily for 14 days starting from 6 days post implantation flow cytometric analysis (reference value: 33.2 %); format: functional; design: scale not given: the % may be the effect or the level left
HCT-116 [21] = assay: Inhibition of colony formation in human HCT116 cells assessed as reduction in size of colonies up to 40 uM incubated for 24 hrs supplemented with fresh medium containing compound every 3 days for 12 days by crystal violet staining-based microscopic analysis; format: functional, cell-based; method in brief: as §6

In the case of `COc1ccc(-c2cc(=O)c3c(O)c(OC)c(O)cc3o2)cc1` [PECTOLINARIGENIN], the Activity (HCT-116 [1]) is reported as “Active”, the inhibition (SW48 [2]) is reported as “Tde” and the inhibition (SW48 [3]) is reported as “Active”. The inhibition (CT26 [4]) was “Tde”, the Activity (HCT-116 [5]) was “Active” and the Activity (CT26 [6]) was 12.4%. The viability at 40 µM (HCT-116 [7]) was 73.7%, the Activity (HCT-116 [8]) was 5.81% and the inhibition (HCT-116 [9]) was “Tde”. For the same compound, the Activity (CT26 [10]) was 3.09%, the inhibition (SW48 [11]) was “Active” and the inhibition (CT26 [12]) was “Active”. For the same compound, the Activity (CT26 [13]) was “Active”, the Activity (CT26 [14]) was “Active” and the viability at 10 µM (HCT-116 [15]) was 85.1%. The Activity (HCT-116 [16]) was “Dose-dependent effect”, the Activity (CT26 [17]) was 15.5% and the inhibition (HCT-116 [18]) was “Dose-dependent effect”. For the same compound, the inhibition (CT26 [19]) was “Active”, the Activity (CT26 [20]) was 20.4% and the inhibition (HCT-116 [21]) was “Active”.
